Source: the M2OR odorant receptor database

Columns and labels:
Conditions in all cases: stereoisomer not certain
UniProt Q8VGC6 = target: T1, UniProt Q8VGC6
T1 sequence (whole entry): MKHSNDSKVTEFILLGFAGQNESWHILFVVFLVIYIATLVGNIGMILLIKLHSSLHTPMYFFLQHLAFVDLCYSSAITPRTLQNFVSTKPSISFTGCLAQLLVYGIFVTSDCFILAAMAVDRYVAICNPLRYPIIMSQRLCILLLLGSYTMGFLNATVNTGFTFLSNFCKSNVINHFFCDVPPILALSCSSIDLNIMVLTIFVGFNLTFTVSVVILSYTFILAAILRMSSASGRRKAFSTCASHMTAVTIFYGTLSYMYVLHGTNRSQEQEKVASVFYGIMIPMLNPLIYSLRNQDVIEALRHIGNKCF
In short: (§1)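 Assay methods differ from source to source, frequently being transient luciferase assays in mammalian cell lines. For each receptor–molecule pair, the label responsive (active) applies when the original authors judged the measured signal statistically different from baseline, and non-responsive (inactive) applies otherwise.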

UniProt Q8VGD7 = target: T2, UniProt Q8VGD7
T2 sequence (whole entry): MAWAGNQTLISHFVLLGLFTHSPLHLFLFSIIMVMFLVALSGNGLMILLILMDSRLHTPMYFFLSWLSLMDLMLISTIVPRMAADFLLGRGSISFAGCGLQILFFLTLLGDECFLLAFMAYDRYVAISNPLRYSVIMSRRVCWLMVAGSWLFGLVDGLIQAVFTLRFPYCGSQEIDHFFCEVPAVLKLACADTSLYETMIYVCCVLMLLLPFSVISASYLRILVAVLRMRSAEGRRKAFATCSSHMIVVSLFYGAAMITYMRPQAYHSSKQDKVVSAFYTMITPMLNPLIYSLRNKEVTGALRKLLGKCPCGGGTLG
In short: as §1

UniProt Q8VGH1 = target: T3, UniProt Q8VGH1
T3 sequence (whole entry): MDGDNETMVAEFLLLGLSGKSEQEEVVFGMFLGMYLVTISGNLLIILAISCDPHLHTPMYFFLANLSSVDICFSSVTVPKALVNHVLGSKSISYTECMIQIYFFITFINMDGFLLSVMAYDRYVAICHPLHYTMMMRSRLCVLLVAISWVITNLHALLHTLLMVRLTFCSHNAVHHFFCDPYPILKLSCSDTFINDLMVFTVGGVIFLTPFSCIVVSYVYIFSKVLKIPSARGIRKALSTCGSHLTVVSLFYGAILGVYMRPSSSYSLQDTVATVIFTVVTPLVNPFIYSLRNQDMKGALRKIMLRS
In short: as §1

UniProt Q8VGJ1 = target: T4, UniProt Q8VGJ1
T4 sequence (whole entry): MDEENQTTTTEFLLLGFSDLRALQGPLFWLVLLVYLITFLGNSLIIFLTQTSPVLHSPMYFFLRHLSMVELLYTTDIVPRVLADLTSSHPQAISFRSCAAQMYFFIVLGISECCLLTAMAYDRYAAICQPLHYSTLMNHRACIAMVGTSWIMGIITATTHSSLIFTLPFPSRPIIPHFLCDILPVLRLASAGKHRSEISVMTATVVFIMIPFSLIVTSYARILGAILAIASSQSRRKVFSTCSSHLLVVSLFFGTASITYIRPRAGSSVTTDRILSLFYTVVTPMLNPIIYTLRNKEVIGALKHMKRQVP
In short: as §1

UniProt Q8VGJ5 = target: T5, UniProt Q8VGJ5
T5 sequence (whole entry): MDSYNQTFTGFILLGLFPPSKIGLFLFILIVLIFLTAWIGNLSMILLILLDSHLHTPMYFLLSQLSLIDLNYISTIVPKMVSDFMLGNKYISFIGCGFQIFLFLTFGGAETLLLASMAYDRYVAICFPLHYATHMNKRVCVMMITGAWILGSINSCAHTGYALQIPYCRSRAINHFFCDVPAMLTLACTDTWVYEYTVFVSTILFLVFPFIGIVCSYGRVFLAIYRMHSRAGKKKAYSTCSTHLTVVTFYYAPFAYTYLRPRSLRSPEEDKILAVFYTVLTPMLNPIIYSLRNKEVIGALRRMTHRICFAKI
In short: as §1

UniProt Q8VGL0 = target: T6, UniProt Q8VGL0
T6 sequence (whole entry): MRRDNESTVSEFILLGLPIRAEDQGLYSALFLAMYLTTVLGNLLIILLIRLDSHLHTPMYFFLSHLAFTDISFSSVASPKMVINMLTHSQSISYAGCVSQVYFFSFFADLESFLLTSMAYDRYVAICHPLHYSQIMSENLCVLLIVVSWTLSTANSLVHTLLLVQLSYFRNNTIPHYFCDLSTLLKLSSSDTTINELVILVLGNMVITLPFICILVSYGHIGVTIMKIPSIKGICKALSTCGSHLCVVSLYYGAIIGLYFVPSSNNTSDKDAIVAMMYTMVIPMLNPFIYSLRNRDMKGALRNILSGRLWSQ
In short: as §1

UniProt Q8VGL7 = target: T7, UniProt Q8VGL7
T7 sequence (whole entry): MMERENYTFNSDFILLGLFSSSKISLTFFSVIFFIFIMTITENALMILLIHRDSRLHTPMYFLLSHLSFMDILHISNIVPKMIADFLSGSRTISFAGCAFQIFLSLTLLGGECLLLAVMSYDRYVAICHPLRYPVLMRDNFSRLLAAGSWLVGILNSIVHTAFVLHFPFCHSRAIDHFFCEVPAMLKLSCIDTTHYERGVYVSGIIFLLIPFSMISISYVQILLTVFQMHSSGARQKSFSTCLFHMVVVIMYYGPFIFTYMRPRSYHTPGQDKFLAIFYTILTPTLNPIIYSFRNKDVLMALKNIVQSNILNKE
In short: as §1

UniProt Q8VGM2 = target: T8, UniProt Q8VGM2
T8 sequence (whole entry): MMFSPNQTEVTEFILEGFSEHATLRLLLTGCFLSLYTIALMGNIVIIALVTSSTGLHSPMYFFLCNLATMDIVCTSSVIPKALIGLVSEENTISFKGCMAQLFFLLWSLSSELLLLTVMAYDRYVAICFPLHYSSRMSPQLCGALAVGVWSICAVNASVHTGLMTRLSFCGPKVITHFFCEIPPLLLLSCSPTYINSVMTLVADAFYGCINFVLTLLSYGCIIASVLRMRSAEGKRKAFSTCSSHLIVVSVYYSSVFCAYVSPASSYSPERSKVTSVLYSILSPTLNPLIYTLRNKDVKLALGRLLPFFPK
In short: as §1

UniProt Q8VGP6 = target: T9, UniProt Q8VGP6
T9 sequence (whole entry): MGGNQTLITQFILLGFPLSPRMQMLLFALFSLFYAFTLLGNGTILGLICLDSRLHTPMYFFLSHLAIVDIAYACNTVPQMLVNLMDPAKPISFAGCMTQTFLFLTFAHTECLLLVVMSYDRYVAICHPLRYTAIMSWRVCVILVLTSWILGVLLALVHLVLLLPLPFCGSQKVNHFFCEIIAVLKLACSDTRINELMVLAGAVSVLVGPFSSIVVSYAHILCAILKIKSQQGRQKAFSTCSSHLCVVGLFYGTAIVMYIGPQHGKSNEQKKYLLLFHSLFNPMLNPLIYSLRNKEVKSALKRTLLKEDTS
In short: as §1

UniProt Q8VGQ3 = target: T10, UniProt Q8VGQ3
T10 sequence (whole entry): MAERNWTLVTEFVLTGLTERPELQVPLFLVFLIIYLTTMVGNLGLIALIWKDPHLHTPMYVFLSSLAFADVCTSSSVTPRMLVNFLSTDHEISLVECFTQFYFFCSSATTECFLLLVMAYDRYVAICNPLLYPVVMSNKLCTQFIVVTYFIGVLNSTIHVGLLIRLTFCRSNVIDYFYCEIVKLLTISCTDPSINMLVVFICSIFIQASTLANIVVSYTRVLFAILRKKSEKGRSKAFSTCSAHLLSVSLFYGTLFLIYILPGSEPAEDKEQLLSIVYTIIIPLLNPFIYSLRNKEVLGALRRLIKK
In short: as §1

UniProt Q8VGT4 = target: T11, UniProt Q8VGT4
T11 sequence (whole entry): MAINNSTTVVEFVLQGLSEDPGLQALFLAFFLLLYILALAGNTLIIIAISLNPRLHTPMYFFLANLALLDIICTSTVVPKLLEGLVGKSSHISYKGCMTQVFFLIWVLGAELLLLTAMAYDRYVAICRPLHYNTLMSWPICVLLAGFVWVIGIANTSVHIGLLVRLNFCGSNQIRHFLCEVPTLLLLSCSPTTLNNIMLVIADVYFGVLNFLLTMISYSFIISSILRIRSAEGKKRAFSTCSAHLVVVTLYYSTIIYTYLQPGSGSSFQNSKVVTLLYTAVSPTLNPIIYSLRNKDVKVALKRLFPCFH
In short: as §1

UniProt Q8VGV1 = target: T12, UniProt Q8VGV1
T12 sequence (whole entry): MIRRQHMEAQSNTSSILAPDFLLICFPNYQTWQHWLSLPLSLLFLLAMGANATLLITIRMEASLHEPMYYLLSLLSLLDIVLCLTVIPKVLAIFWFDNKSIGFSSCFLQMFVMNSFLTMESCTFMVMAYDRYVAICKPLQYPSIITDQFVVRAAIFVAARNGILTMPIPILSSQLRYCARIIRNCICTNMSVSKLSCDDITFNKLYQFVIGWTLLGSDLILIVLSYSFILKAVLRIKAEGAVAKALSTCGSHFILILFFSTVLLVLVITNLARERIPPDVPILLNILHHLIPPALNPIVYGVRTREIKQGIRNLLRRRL
In short: as §1

UniProt Q8VGW5 = target: T13, UniProt Q8VGW5
T13 sequence (whole entry): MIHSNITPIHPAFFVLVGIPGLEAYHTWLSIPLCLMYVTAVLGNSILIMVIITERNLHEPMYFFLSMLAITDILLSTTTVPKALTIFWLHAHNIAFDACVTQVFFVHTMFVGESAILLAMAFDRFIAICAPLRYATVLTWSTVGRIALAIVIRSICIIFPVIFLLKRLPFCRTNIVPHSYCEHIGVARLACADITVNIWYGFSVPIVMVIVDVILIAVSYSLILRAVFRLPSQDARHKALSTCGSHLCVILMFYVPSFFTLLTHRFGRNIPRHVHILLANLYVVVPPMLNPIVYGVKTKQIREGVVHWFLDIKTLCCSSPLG
In short: as §1

UniProt Q8VGX5 = target: T14, UniProt Q8VGX5
T14 sequence (whole entry): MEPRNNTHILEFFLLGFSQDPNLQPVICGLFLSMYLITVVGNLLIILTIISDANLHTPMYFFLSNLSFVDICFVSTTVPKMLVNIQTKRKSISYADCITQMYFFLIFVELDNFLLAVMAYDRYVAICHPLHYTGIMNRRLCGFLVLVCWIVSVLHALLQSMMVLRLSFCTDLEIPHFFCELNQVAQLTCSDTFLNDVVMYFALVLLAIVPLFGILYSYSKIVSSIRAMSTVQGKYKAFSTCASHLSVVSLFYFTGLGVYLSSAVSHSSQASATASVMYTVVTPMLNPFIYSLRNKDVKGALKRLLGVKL
In short: as §1

UniProt Q8VGJ3 = target: T15, UniProt Q8VGJ3
T15 sequence (whole entry): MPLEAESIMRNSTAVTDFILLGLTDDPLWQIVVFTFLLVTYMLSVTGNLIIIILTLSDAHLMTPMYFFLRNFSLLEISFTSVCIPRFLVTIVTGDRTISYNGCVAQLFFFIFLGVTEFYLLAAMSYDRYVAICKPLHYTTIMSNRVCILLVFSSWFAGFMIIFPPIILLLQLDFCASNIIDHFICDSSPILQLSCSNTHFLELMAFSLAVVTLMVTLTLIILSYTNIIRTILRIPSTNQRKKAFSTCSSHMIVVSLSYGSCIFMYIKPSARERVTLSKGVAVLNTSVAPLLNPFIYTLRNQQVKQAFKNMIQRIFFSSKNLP
In short: as §1

UniProt Q8VGU3 = target: T16, UniProt Q8VGU3
T16 sequence (whole entry): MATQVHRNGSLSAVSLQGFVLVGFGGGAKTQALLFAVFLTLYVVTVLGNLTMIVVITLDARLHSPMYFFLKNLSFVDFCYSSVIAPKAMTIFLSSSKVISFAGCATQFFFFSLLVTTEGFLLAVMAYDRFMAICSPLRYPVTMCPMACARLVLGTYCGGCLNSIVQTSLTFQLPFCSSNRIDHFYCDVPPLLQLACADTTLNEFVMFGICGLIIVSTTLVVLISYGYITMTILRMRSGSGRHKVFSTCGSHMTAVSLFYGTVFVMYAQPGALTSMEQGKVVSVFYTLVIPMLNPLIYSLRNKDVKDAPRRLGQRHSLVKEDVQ
In short: as §1

UniProt Q8VGV7 = target: T17, UniProt Q8VGV7
T17 sequence (whole entry): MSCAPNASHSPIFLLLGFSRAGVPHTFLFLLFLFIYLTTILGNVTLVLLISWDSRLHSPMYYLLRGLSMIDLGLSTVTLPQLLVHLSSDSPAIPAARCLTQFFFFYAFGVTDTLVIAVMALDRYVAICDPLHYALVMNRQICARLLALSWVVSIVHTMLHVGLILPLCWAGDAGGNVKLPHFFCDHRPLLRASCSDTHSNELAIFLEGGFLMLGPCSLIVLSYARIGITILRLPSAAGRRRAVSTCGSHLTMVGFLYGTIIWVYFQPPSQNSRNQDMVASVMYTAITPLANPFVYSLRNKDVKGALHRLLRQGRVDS
In short: as §1

UniProt Q8VGX3 = target: T18, UniProt Q8VGX3
T18 sequence (whole entry): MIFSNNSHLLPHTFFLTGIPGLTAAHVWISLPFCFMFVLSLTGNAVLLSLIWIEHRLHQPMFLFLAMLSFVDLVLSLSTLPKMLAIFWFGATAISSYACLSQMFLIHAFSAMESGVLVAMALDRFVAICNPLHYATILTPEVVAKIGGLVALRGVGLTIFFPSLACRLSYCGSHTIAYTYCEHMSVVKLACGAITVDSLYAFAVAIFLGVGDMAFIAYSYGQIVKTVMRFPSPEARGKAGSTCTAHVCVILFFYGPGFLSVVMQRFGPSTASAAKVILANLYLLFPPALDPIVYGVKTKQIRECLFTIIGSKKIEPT
In short: as §1

Measured: odorant receptor agonist call

CCCC(C)=O
not listed: UniProt Q8VGJ3 | UniProt Q8VGU3 | UniProt Q8VGV7 | UniProt Q8VGX3
inactive: all other assays above

CCCCCCOC(C)=O
not listed: UniProt Q8VGW5
inactive: all other assays above

COc1nccnc1C(C)C
inactive: UniProt Q8VGC6 | UniProt Q8VGJ3 | UniProt Q8VGL0 | UniProt Q8VGU3 | UniProt Q8VGV7 | UniProt Q8VGX3 | UniProt Q8VGX5
